Assays:
[1] = test system: Trypanosoma brucei rhodesiense; test: Antitrypanosomal activity against Trypanosoma brucei rhodesiense trypomastigotes; assay type: functional; details: read-out: ED50 (the source's name)
Summary of the method: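 Bloodstream-form STIB900 trypomastigotes grown in HMI-18 + 15% HIFCS at 37 °C, 5% CO2. Seeded at 2 × 10^5/mL onto drug dilutions (top 30 µg/mL) for 72 h. Alamar Blue read 5-6 h later by fluorescence (ex/em 530/585 nm). ED50 by curve fitting.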

[2] = test system: Plasmodium falciparum; test: Antimalarial activity against Plasmodium falciparum 3D7; assay type: functional, organism-based; details: read-out: ED50 (the source's name)
Summary of the method: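 Synchronized ring-stage 3D7 culture at 1% parasitemia in RPMI 1640, 5% hematocrit, 37 °C, 5% CO2. Top final drug concentration 30 µg/mL. After 24 h, (3H)-hypoxanthine added (0.2 µCi/well), then 48 h further incubation. Plates freeze/thawed and harvested, and hypoxanthine uptake counted. ED50 by curve fitting.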

[3] = test system: KB; test: Cytotoxicity against KB cell line; assay type: functional; details: Homo sapiens, read-out: TD50 (the source's name)
[4] = test system: Plasmodium falciparum; test: Antimalarial activity against Plasmodium falciparum K1; assay type: functional, organism-based; details: read-out: ED50 (the source's name)
[5] = test system: Leishmania donovani; test: Antileishmanial activity against Leishmania donovani amastigotes in CD1 mouse macrophage; assay type: functional, organism-based; details: read-out: ED50 (the source's name)
Summary of the method: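 Peritoneal macrophages from starch-induced CD1 mice, kept 24 h in RPMI1640 + 10% HIFCS at 37 °C, 5% CO2. Infected with L. donovani MHOM/ET/67/L82 amastigotes from hamster spleen at 5 parasites:1 macrophage. After 24 h, drug exposure for 5 days, overlay replaced day 3. Top concentration 30 µg/mL, quadruplicate. Slides methanol-fixed, Giemsa-stained, counted microscopically. ED50 by curve fitting.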

[6] = test system: Trypanosoma cruzi; test: Antitrypanosomal activity against Trypanosoma cruzi trypomastigotes in CD1 mouse macrophage; assay type: functional; details: read-out: ED50 (the source's name)
Summary of the method: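 Starch-induced CD1 peritoneal macrophages plated at 4 × 10^5/mL, infected after 24 h with T. cruzi Tulahuan LAC-Z trypomastigotes. 24 h later, drug exposure for 3 days. ED50 by curve fitting.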

Row | Compound | EC50 [1] [µM] | EC50 [2] [µM] | EC50 [4] [µM] | EC50 [5] [µM] | EC50 [6] [µM] | CC50 [3] [µM]
1 | COC(=O)CCCCCCNC(=O)[C@@H](C)[C@H]1CC[C@H]2C3CC=C4C[C@@H](OC(C)=O)CC[C@]4(C)[C@H]3CC[C@]12C (some centres undefined) | 7.91 | 14.4 | 1.26 | > 57 | 10.8 | > 566
2 | COC(=O)CCNC(=O)[C@@H](C)[C@H]1CC[C@H]2C3CC=C4C[C@@H](OC(C)=O)CC[C@]4(C)[C@H]3CC[C@]12C (some centres undefined) | 6 | 17.4 | 19.1 | > 63 | 3.46 | 597
3 | COC(=O)CNC(=O)[C@@H](C)[C@H]1CC[C@H]2C3CC=C4C[C@@H](OC(C)=O)CC[C@]4(C)[C@H]3CC[C@]12C (some centres undefined) | 24 | 60 | 9.6 | > 65 | 42.2 | > 653
4 | COc1cc([C@@H]2c3cc4c(cc3[C@H](O)[C@H]3COC(=O)[C@H]23)OCO4)cc(OC)c1OC [PODOFILOX] | – | – | 0.1 | – | – | 0.001
5 | C[C@H](CNCC[C@H](NC(=O)OC(C)(C)C)C(=O)O)[C@H]1CC[C@H]2C3CC=C4C[C@@H](O)CC[C@]4(C)[C@H]3CC[C@]12C (some centres undefined) | > 56 | 36.6 | 38.1 | – | < 2.08 | > 563
6 | C[C@H](CNCCCCCCCC(=O)O)[C@H]1CC[C@H]2C3CC=C4C[C@@H](O)CC[C@]4(C)[C@H]3CC[C@]12C (some centres undefined) | 10.6 | > 63 | – | 26.4 | 38.4 | > 633
7 | C[C@H](CNCCCCCCC(=O)O)[C@H]1CC[C@H]2C3CC=C4C[C@@H](O)CC[C@]4(C)[C@H]3CC[C@]12C (some centres undefined) | 47.6 | > 65 | – | > 65 | 44.9 | 72
8 | C[C@H](C(=O)NCCCCCC(=O)O)[C@H]1CC[C@H]2C3CC=C4C[C@@H](O)CC[C@]4(C)[C@H]3CC[C@]12C (some centres undefined) | 10.4 | > 65 | – | > 65 | 11.4 | 303
9 | COC(=O)CCCNC(=O)[C@@H](C)[C@H]1CC[C@H]2C3CC=C4C[C@@H](OC(C)=O)CC[C@]4(C)[C@H]3CC[C@]12C (some centres undefined) | 9.15 | 16.2 | 11.6 | > 62 | 4.7 | > 615
10 | COC(=O)CCCNC[C@@H](C)[C@H]1CC[C@H]2C3CC=C4C[C@@H](O)CC[C@]4(C)[C@H]3CC[C@]12C (some centres undefined) | 5.05 | 7.53 | 1.95 | – | < 2.57 | 1.55
11 | C[C@H](CNCCCC[C@H](NC(=O)OCc1ccccc1)C(=O)O)[C@H]1CC[C@H]2C3CC=C4C[C@@H](O)CC[C@]4(C)[C@H]3CC[C@]12C (some centres undefined) | > 50 | 16.7 | 6.29 | – | 9.52 | > 504

Now from value to compound, other results behind:

Row | EC50 [1] [µM] | EC50 [2] [µM] | EC50 [4] [µM] | EC50 [5] [µM] | EC50 [6] [µM] | Compound | CC50 [3] [µM]
12 | 0.607 | 21.5 | 2.87 | > 55 | > 55 | COC(=O)CCCCCCCNC(=O)[C@@H](C)[C@H]1CC[C@H]2C3CC=C4C[C@@H](OC(C)=O)CC[C@]4(C)[C@H]3CC[C@]12C (some centres undefined) | > 552
13 | 0.619 | 0.839 | 0.069 | – | 1.71 | CC(=O)O[C@H]1CC[C@@]2(C)C(=CCC3[C@@H]4CC[C@H]([C@H](C)CNCCCC[C@H](NC(=O)OCc5ccccc5)C(=O)OCc5ccccc5)[C@@]4(C)CC[C@@H]32)C1 (some centres undefined) | 29.8
14 | 2.15 | 1.31 | 0.5 | – | < 2.41 | COC(=O)CCCCCNC[C@@H](C)[C@H]1CC[C@H]2C3CC=C4C[C@@H](O)CC[C@]4(C)[C@H]3CC[C@]12C (some centres undefined) | 6.09
15 | 0.308 | 0.349 | 0.062 | – | 2.64 | COC(=O)CCCCCCCNC[C@@H](C)[C@H]1CC[C@H]2C3CC=C4C[C@@H](O)CC[C@]4(C)[C@H]3CC[C@]12C (some centres undefined) | 6.17
16 | 3.45 | 21.3 | 19.8 | > 58 | 2.54 | COC(=O)CCCCCNC(=O)[C@@H](C)[C@H]1CC[C@H]2C3CC=C4C[C@@H](OC(C)=O)CC[C@]4(C)[C@H]3CC[C@]12C (some centres undefined) | > 582
17 | 0.302 | > 65.3 | – | 22.8 | 28.9 | COC(=O)CCNC[C@@H](C)[C@H]1CC[C@H]2C3CC=C4C[C@@H](OC(C)=O)CC[C@]4(C)[C@H]3CC[C@]12C (some centres undefined) | 17.4
18 | 3.01 | 0.74 | 8.43 | > 60 | 2.43 | COC(=O)CCCCNC(=O)[C@@H](C)[C@H]1CC[C@H]2C3CC=C4C[C@@H](OC(C)=O)CC[C@]4(C)[C@H]3CC[C@]12C (some centres undefined) | > 598
19 | 0.753 | 0.799 | 0.215 | – | < 1.71 | COC(=O)[C@H](CCCCNC[C@@H](C)[C@H]1CC[C@H]2C3CC=C4C[C@@H](OC(C)=O)CC[C@]4(C)[C@H]3CC[C@]12C)NC(=O)OCc1ccccc1 (some centres undefined) | 5.35
20 | 0.012 | 15.4 | – | 3.19 | 24.7 | COC(=O)CCCNC[C@@H](C)[C@H]1CC[C@H]2C3CC=C4C[C@@H](OC(C)=O)CC[C@]4(C)[C@H]3CC[C@]12C (some centres undefined) | 19.2
21 | 4.91 | 40.6 | 22.2 | – | < 2.75 | COC(=O)CNC[C@@H](C)[C@H]1CC[C@H]2C3CC=C4C[C@@H](O)CC[C@]4(C)[C@H]3CC[C@]12C (some centres undefined) | 45
22 | 2.32 | > 63 | – | > 63 | 34.5 | C[C@H](C(=O)NCCCCCCC(=O)O)[C@H]1CC[C@H]2C3CC=C4C[C@@H](O)CC[C@]4(C)[C@H]3CC[C@]12C (some centres undefined) | 252
